Test results as given in ChEMBL document CHEMBL4152210, “Design, synthesis, anti-lung cancer activity, and chemosensitization of tumor-selective MCACs based on ROS-mediated JNK pathway activation and NF-κB pathway inhibition” (Eur J Med Chem, 2018).
Active and inactive are the calls of the source. The calls are words filed in the database; no cut-off is given here.

Legend:
A549 [1] = assay: Cytotoxicity against human A549 cells assessed as reduction in cell viability after 72 hrs by MTT assay; type: functional, cell-based; conditions: A549, 72 h
Method in brief: (§1)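 Cells in RPMI 1640 with 10% heat-inactivated FBS and penicillin/streptomycin at 37 °C, 5% CO2. Seeded at 4000 per well, adhered overnight, then exposed to graded compound concentrations in triplicate wells for 72 h. MTT (5 mg/mL stock) added for 4 h, dissolved in DMSO, A490 read. IC50 is the concentration reducing viability by 50% versus untreated control.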

A549 [2] = assay: Induction of ROS generation in human A549 cells at 10 uM preincubated with NAC for 1 hr followed by compound addition and measured after 9 hrs by DCFDA staining based flow cytometric analysis; type: functional, cell-based
Method in brief: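 A549 (6 × 10^5 per 60 mm dish) exposed to 10 µM over a time course up to 12 h, or at 1, 5 or 10 µM for 9 h. Optional NAC (5 mM) pretreatment for 1 h before 10 µM for 9 h. Cells loaded with DCF-DA (10 µM) for 30 min at 37 °C in the dark, washed, and read by flow cytometry.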

A549 [3] = assay: Chemosensitization activity in human A549 cells assessed as inhibition of clonogenic growth at 0.5 uM in presence of 0.25 uM cisplatin incubated for 2 days followed by replacement of growth media and measured after 8 days by crystal violet staining-based assay relative to control; type: functional
Method in brief: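 A549 seeded at 1000 cells per well in 6-well plates, exposed to drug alone or combined with cisplatin or 5-Fu over a concentration series. Drug-containing medium replaced after 2 days. After a further 8 days, fixed with 1% methanol/1% formaldehyde and stained with 0.5% crystal violet. Percent inhibition at each concentration calculated relative to control.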

A549 [4] = assay: Cell cycle arrest in human A549 cells assessed as increase in accumulation at G2/M phase after 10 hrs by propidium iodide staining based flow cytometric analysis; type: functional
Method in brief: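 A549 (6 × 10^5 per 60 mm dish, overnight) treated at 1, 5 or 10 µM for 10 h, with BMS345541 (20 µM) as positive control. Trypsinized, fixed in ice-cold 70% ethanol at −20 °C for 30 min, treated with RNase A, stained with 50 µg/mL PI, analysed by flow cytometry.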

NCI-H460 = assay: Cytotoxicity against human H460 cells assessed as reduction in cell viability after 72 hrs by MTT assay; type: functional, cell-based; conditions: NCI-H460, 72 h; method in brief: as §1
[5] = Selectivity index, ratio of IC50 for human HL7702 cells to IC50 for human NCI-H1975 cells; type: toxicity
Method in brief: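 Selectivity index taken as the logarithm of the ratio of the HL7702 IC50 to the cancer-line IC50. […] Not calculated when an IC50 was lacking.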

**Q.** For `COc1cc(/C=C2\CN(C)C/C(=C\c3cc(OC)c(OC)c(OC)c3)C2=O)cc(OC)c1OC`, which IC50 (A549 [1]) is on record?
**A.** Its IC50 is 1700 nM.

**Q.** And the Activity (A549 [2])?
**A.** The Activity was “inactive”.

**Q.** What about the “inhibition (INH)” value (A549 [3]) of the same molecule?
**A.** Its value is 59%.

**Q.** And the Activity (A549 [4])?
**A.** Its Activity is “Dose-dependent effect”.

**Q.** And the IC50 (NCI-H460)?
**A.** Its IC50 is 1000 nM.

**Q.** And the “log(RatioIC50)” value [5]?
**A.** Its value is 1.42.
